According to ChEMBL document CHEMBL1811777, “Rational design of potent, small, synthetic allosteric inhibitors of thrombin” (J Med Chem, 2011):
Active and inactive are the calls of the source. The rule behind the calls is not given here.

Experiments:
Prothrombin [1] = biological target: T1, Prothrombin (Homo sapiens, UniProt P00734); assay: Inhibition of human alpha-thrombin assessed as spectrozyme TH hydrolysis after 10 mins by spectrophotometric analysis
Method in brief: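 Human α-thrombin (~5 nM initial) preincubated 10 min with inhibitor (4 μg/ml to 5 mg/ml stocks) at 25 °C. Buffer: 20 mM Tris-HCl pH 7.4, 100 mM NaCl, 2.5 mM CaCl2, 0.1% PEG 8000. Fractional residual activity fitted to logistic equation (Hill slope fixed at 1) for IC50 and efficacy ΔY.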

Plasma [2] = assay: Anticoagulant activity in human plasma assessed as concentration required to double the activated partial thromboplastin time; assay type: functional
Plasma [3] = assay: Anticoagulant activity in human plasma assessed as concentration required to double the prothrombin time; assay type: functional
Method in brief: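 One-stage recalcification PT on a fibrometer. 10 μL inhibitor brought to 100 μL with citrated human plasma, incubated 30 s at 37 °C, then 200 μL prewarmed thromboplastin added and clotting time recorded. Deionized water gave baseline clotting time. Duplicates; concentration doubling PT read from clotting time versus concentration.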

Prothrombin [4] = biological target: T1, Prothrombin; assay: Non-competitive inhibition of human alpha-thrombin assessed as spectrozyme TH hydrolysis at 1.5 to 30 uM by Michaelis-Menten equation analysis
Method in brief: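 Spectrozyme TH (10 to 600 μM) hydrolysed by 5–10 nM human thrombin at fixed inhibitor levels (0–30 μM) in 20 mM Tris-HCl pH 7.4, 37 °C. Initial rate taken from linear A405 rise with under 10% substrate consumption. KM and VMAX obtained by fitting the Michaelis-Menten equation.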

`CCOC(=O)c1c(CN2CCOCC2)oc2cc(OC)c(OS(=O)(=O)O)cc12` was tested, and the IC50 (Prothrombin [1]; read-out: IC50) was greater than 7000 µM.
Compound `COC(=O)c1c(C)oc2cc(OC)c(OS(=O)(=O)O)cc12` has an IC50 (Prothrombin [1]; read-out: IC50) greater than 3000 µM.
`COc1cc2oc(C)c(C(=O)N3CCOCC3)c2cc1OCc1oc2cc(OC)c(OS(=O)(=O)[O-])cc2c1C(=O)N1CCOCC1.[Na+]` showed an IC50 (Prothrombin [1]; read-out: IC50) greater than 7100 µM and a 2aPTT (Plasma [2]) greater than 1000 µM.
`CCOC(=O)c1c(C)oc2cc(OC(=O)N3CCOCC3)c(OS(=O)(=O)O)cc12` gave an IC50 (Prothrombin [1]; read-out: IC50) greater than 25000 µM.
`CCOC(=O)c1c(C)oc2cc(OC(C)C)c(OS(=O)(=O)O)cc12` showed an IC50 (Prothrombin [1]; read-out: IC50) of 13700 µM.
In the case of `COc1cc2oc(C)c(C(=O)O)c2cc1OCc1oc2cc(OC)c(OS(=O)(=O)[O-])cc2c1C(=O)O.[Na+]`, the IC50 (Prothrombin [1]; read-out: IC50) is reported as 374 µM and the 2aPTT (Plasma [2]) is reported as greater than 1000 µM.
In the case of `CCOC(=O)c1c(C)oc2cc(OC)c(OCc3oc4cc(OC)c(OS(=O)(=O)[O-])cc4c3C(=O)OCC)cc12.[Na+]`, the IC50 (Prothrombin [1]; read-out: IC50) is reported as 60 µM, the 2PT (Plasma [3]) is reported as 2100 µM and the inhibition (Prothrombin [4]) is reported as “Active”. For the same compound, the 2aPTT (Plasma [2]) was 740 µM.
In the case of `CCOC(=O)c1c(C)oc2cc(OC(=O)c3ccc(OC)cc3)c(OS(=O)(=O)[O-])cc12.[Na+]`, the IC50 (Prothrombin [1]; read-out: IC50) is reported as 520 µM, the 2PT (Plasma [3]) is reported as 1200 µM and the 2aPTT (Plasma [2]) is reported as 1250 µM.
Work on `COc1cc2oc(C)c(C(=O)N3CCCCC3)c2cc1OS(=O)(=O)O` yielded an IC50 (Prothrombin [1]; read-out: IC50) greater than 2000 µM.
Compound `COCCOC(=O)c1c(C)oc2cc(OC)c(OCc3oc4cc(OC)c(OS(=O)(=O)[O-])cc4c3C(=O)OCCOC)cc12.[Na+]` has an IC50 (Prothrombin [1]; read-out: IC50) of 375 µM and a 2aPTT (Plasma [2]) greater than 1000 µM.
With `CCOC(=O)c1c(C)oc2cc(OC)c(OCc3oc4cc(OS(=O)(=O)O)c(OS(=O)(=O)O)cc4c3C(=O)OCC)cc12` the IC50 (Prothrombin [1]; read-out: IC50) was 365 µM and the IC50 (Prothrombin [1]; read-out: pIC50 (converted)) was 363 µM.
With `CCOC(=O)c1c(C)oc2cc(OCC)c(OS(=O)(=O)O)cc12` the IC50 (Prothrombin [1]; read-out: IC50) was 20600 µM and the IC50 (Prothrombin [1]; read-out: pIC50 (converted)) was 20000 µM.
In the case of `CCOC(=O)c1c(C)oc2cc(OC)c(OS(=O)(=O)O)cc12`, the IC50 (Prothrombin [1]; read-out: IC50) is reported as greater than 2500 µM.
`CCOC(=O)c1c(C)oc2cc(OCc3oc4cc(OC)c(OS(=O)(=O)O)cc4c3C(=O)OCC)c(OS(=O)(=O)O)cc12` gave an IC50 (Prothrombin [1]; read-out: IC50) of 764 µM and an IC50 (Prothrombin [1]; read-out: pIC50 (converted)) of 759 µM.
`COC(=O)c1c(C)oc2cc(OC)c(OCc3oc4cc(OC)c(OS(=O)(=O)[O-])cc4c3C(=O)OC)cc12.[Na+]` gave an IC50 (Prothrombin [1]; read-out: IC50) of 37 µM, an IC50 (Prothrombin [1]; read-out: pIC50 (converted)) of 37.2 µM and a 2PT (Plasma [3]) of 850 µM. It also gave a 2aPTT (Plasma [2]) greater than 1000 µM.
Compound `COc1cc2oc(C)c(C(=O)OC(C)(C)C)c2cc1OCc1oc2cc(OC)c(OS(=O)(=O)[O-])cc2c1C(=O)OC(C)(C)C.[Na+]` has an IC50 (Prothrombin [1]; read-out: IC50) of 7.3 µM, an IC50 (Prothrombin [1]; read-out: pIC50 (converted)) of 7.24 µM and a 2aPTT (Plasma [2]) of 355 µM.
Compound `COc1cc2oc(C)c(C(=O)N3CCOCC3)c2cc1OS(=O)(=O)O` has an IC50 (Prothrombin [1]; read-out: IC50) greater than 2000 µM.
For `CCOC(=O)c1c(C)oc2cc(OCC)c(OCc3oc4cc(OCC)c(OS(=O)(=O)[O-])cc4c3C(=O)OCC)cc12.[Na+]`, the IC50 (Prothrombin [1]; read-out: IC50) was 121 µM and the 2aPTT (Plasma [2]) was 530 µM.
Compound `CCOC(=O)c1c(COc2cc3c(C(=O)OCC)c(CN4CCOCC4)oc3cc2OC)oc2cc(OC)c(OS(=O)(=O)O)cc12` has an IC50 (Prothrombin [1]; read-out: IC50) of 129 µM and an IC50 (Prothrombin [1]; read-out: pIC50 (converted)) of 129 µM.
Work on `COCCOC(=O)c1c(C)oc2cc(OC)c(OS(=O)(=O)O)cc12` yielded an IC50 (Prothrombin [1]; read-out: IC50) greater than 2000 µM.
For `COc1cc2oc(C)c(C(=O)OC(C)(C)C)c2cc1OS(=O)(=O)[O-].[Na+]`, the IC50 (Prothrombin [1]; read-out: IC50) was greater than 3000 µM and the 2aPTT (Plasma [2]) was greater than 2000 µM.
`CCOC(=O)c1c(C)oc2cc(OC(C)C)c(OCc3oc4cc(OC(C)C)c(OS(=O)(=O)O)cc4c3C(=O)OCC)cc12` showed an IC50 (Prothrombin [1]; read-out: IC50) of 30 µM.
`CCOC(=O)c1c(C)oc2cc(OCOC)c(OS(=O)(=O)[O-])cc12.[Na+]` gave an IC50 (Prothrombin [1]; read-out: IC50) greater than 16000 µM and a 2aPTT (Plasma [2]) greater than 1200 µM.
In the case of `C=CCOC(=O)c1c(C)oc2cc(OC)c(OS(=O)(=O)O)cc12`, the IC50 (Prothrombin [1]; read-out: IC50) is reported as greater than 3000 µM.
